The list is not random: actives were taken first. Their share in the collection is about 1.6%.
PKA-R1A act – activators of PKA-R1A complex. P00514+P68181. PKA-R1A dissociation, Cy5-IP20 fluorescence polarization; scaled: DMSO 0%, 113 µM cGMP 100%. 340,000 tested, 0.083% active. AID 504707. activation, % at 11.4 µM;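 active means percent activation above the mean of all tested compounds plus 3 SD, cut at about 19% in these data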;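 further: higher means more PKAc released from R1A so a rise in polarization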
PG9 binder – binds the HIV-1 gp120 antibody PG9. AID 624416. 360,000 tested, 0.43% active. TR-FRET gp120-PG9 antibody binding. inhibition, % at 6.7 µM; in the data active means inhibition above about 8.5%
PKA-R2B act – activates the human PKA-R2B holoenzyme complex | activation, % at 11.4 µM | PKA-R2B holoenzyme dissociation, Cy5-IP20 fluorescence polarization; R2B truncated from residue 108, S112A mutant; 0% DMSO only, 100% 113 µM cGMP | P22694+P31323 | 340,000 tested, 0.079% active | AID 504700;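 active means activation above a cutoff set at the mean over all compounds plus 3 SD, cut at about 18% in these data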;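 further: higher means more holoenzyme dissociation and a rise in polarization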
NR2E3 ag-1 – agonists of human nuclear receptor NR2E3 | Q9Y5X4 | GST-NR2E3/biotin-RetCOR TR-FRET, 1536-well | inhibition of corepressor binding, % at 4.78 µM | 320,000 tested, 0.12% active | AID 2300;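 active means percent inhibition above the cutoff of mean plus 3 SD of all tested compounds, set per screening campaign, cut at about 20% in these data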;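 further: 0% = DMSO wells and 100% = biotin wells as full block of FRET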
Target sequence (Q9Y5X4 whole entry, looked up): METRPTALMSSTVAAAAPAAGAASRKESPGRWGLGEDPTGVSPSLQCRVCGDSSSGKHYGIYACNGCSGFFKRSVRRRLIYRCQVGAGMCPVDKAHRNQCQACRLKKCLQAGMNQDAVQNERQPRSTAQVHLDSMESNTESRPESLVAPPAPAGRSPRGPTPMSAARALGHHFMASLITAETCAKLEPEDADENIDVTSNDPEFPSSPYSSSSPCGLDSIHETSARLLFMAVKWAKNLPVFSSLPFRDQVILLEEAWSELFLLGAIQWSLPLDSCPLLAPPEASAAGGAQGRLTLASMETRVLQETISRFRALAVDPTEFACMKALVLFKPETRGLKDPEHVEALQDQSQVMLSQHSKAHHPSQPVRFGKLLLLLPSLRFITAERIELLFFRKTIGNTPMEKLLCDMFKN
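System: GST-tagged NR2E3 plus biotinylated RetCOR corepressor; Amount: 1.35 nM GST-tagged NR2E3 final; Dosing: single nominal compound dose of 4.8 µM; Schedule: 5 h incubation at 4 °C; Technique: TR-FRET with europium anti-GST and streptavidin-D2, 340 nm excitation; Controls: biotin wells as high control, 0.6% DMSO wells as low control.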
Rev-erbA mod – Rev-erb alpha (human) modulation | Rev-erbα–FITC-DNA binding, fluorescence polarization, 90 min | P20393 | 370,000 tested, 0.79% active | activity, % at 10 µM;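 active means activity above about 14%, limit read from the data; passing the limit was not always enough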;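 further: 0% = DMSO wells with 35 nM protein and 100% = DMSO wells with 750 nM protein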
NR2E3 ag-2 – human photoreceptor-specific nuclear receptor agonism | Q9Y5X4 | CHO-S Gal4-NCOR/VP16-NR2E3 two-hybrid, luciferase | inhibition of corepressor binding, % at 3.98 µM | 360,000 tested, 0.35% active | AID 602229;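 active means inhibition above the mean of all tested compounds plus 3 SD, cut at about 70% in these data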;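 further: 0% = DMSO with NR2E3 transfected cells and 100% = cells lacking NR2E3 construct; higher means lower luciferase signal from less NR2E3 corepressor binding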
An asterisk follows results filed as active; / = no result given.

SMILES	PKA-R1A act	PG9 binder	PKA-R2B act	NR2E3 ag-1	Rev-erbA mod	NR2E3 ag-2
COc1ccc(NS(=O)(=O)c2cccc(NC(=O)c3ccc(S(=O)(=O)N4CCCCCC4)cc3)c2)cc1	-7	/	-11	2	/	83*
C[C@H]1[C@H](C)CC[C@]2(C(=O)O)CC[C@]3(C)C(=CC[C@@H]4[C@@]5(C)C[C@@H](O)[C@H](O)C(C)(C)[C@@H]5CC[C@]43C)[C@H]12	-10	/	-6	3	/	94*
O=S1(=O)CC2c3ccc(F)cc3CN2CN1C1CCCC1 (configuration not stated)	/	/	/	/	3	/
O=c1cc(C(F)(F)F)[nH]c2c(C(F)(F)F)cccc12	-1	/	1	4	/	101*
O=C(NC1CCC1)c1ccc(C#CC2CC2)c[n+]1[O-]	/	/	/	/	0	/
Cc1cc(=O)[nH]c(SCc2ccc(Cl)cc2Cl)n1	-9	-3	-4	-2	2	21
CCCCOc1ccc(NC(=O)Cn2c(=O)ccc3c(C)cc(C)nc32)cc1	-2	9.0*	-9	1	17	4
CC1Cc2ccccc2N1C(=O)COC(=O)c1cccc(Br)c1 (configuration not stated)	1	-1	-9	2	0	-7
CCC(C)Nc1nc(C)nc2c1nnn2Cc1ccccc1 (configuration not stated)	/	/	/	/	-1	/
CN(C(=O)CNC(=O)c1ccccc1OCC(=O)Nc1ccc(Br)cc1)c1ccccc1	/	/	/	/	5	/
Cc1ccccc1NC(=O)/C=C/c1ccc([N+](=O)[O-])s1	2	/	2	0	/	85*
COC(=O)C12C=C3CC(C)=C3C(=O)N1Cc1[nH]c3ccccc3c1C2 (configuration not stated)	/	/	/	/	0	/
COc1ccc2[nH]c(=O)c(CN(C(=O)c3cccnc3)c3ccccc3)cc2c1	-1	3	4	0	3	-10
COC(=O)c1cccc(NC(=S)NCCC2=CCCCC2)c1	-2	1	-12	4	1	91*
CN(C)c1ccc(/C=C/c2ccncc2)cc1	5	-8	6	/	12	-122
O=S(=O)(NCc1cn2ccsc2n1)c1ccc(Oc2ccccc2)cc1	-2	1	-15	-1	-9	88*
Cc1cc(C)cc(C(=O)OCCCN(C)C2CN(Cc3cn(Cc4ccccc4C(F)(F)F)nn3)S(=O)(=O)C2)c1 (configuration not stated)	/	/	/	/	3	/
COc1ccc(OCC(C)CN2CCC(C(O)(c3ccccc3)c3ccccc3)CC2)cc1 (configuration not stated)	/	/	/	/	1	/
COc1cc(/C=N/NC(=Nc2ccc(C)cc2)c2nc3ccccc3s2)ccc1O	-5	0	12	2	2	91*
COc1ccccc1-c1cccc2c3c([nH]c12)[C@@H]1C[C@H]2[C@@H](CN1CC3)[C@H](C)ON2C	/	/	/	/	2	/
O=C(NCCO)Nc1ccc2nc(-c3ccco3)c(-c3ccco3)nc2c1	/	/	/	46*	/	/
Cc1ccccc1S(=O)(=O)N1CCCc2nc(C)c(C)cc21	/	1	/	/	0	/
O=S1(=O)Nc2c(ccc3cccnc23)-c2ccccc21	7	/	7	-2	/	102*
O=C(CN1C(=O)C2(OCCCO2)c2ccccc21)NCc1ccc2ccccc2c1	/	/	/	/	3	/
COc1ccc(CNc2ncnc3sccc23)cc1OC	7	-1	5	2	3	80*
CC(=O)Nc1cc(OC(C)=O)c2nonc2c1OC(C)=O	-1	-10	2	39*	1	13
Cc1ccc(C(=O)N2CCN(c3ccc(NC(=S)NC(=O)Cc4ccccc4)cc3)CC2)cc1	-2	-5	-6	1	-4	72*
N#CC(C#N)=C(Nc1ccc(F)cc1)SCc1cccc(Br)c1	6	2	-4	2	0	94*
